Compound activity as filed in PubChem BioAssay.
In the library only some 2.1% were active in any assay of this set; here they are far more common.
Runt-CBFb FRET: Runt domain-CBFb interaction inhibition; Q01196+Q13951; Cerulean-Runt/Venus-CBFb FRET ratio 530/480, 1 h; inhibition, % at 20 µM; 220,000 tested, 0.46% active; AID 1496;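 active = inhibition over about 50% at 20 µM in the single-dose screen, limit read from the data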;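 also: 0% = DMSO wells and 100% = excess unlabeled CBFb competitor control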
Target sequence (Q01196 whole entry, looked up, the tested form may be a part): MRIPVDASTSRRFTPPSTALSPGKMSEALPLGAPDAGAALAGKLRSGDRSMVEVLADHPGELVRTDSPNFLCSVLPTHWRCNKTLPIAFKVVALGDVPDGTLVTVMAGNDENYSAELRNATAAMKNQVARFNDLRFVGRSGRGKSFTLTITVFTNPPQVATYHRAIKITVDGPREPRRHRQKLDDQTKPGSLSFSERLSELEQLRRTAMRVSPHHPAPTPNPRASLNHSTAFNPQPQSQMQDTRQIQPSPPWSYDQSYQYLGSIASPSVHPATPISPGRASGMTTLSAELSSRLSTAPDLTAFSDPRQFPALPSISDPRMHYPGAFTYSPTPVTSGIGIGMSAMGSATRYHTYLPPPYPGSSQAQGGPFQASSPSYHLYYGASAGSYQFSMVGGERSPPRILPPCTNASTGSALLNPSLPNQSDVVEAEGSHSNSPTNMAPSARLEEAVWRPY
Target sequence (Q13951 whole entry, looked up, the tested form may be a part): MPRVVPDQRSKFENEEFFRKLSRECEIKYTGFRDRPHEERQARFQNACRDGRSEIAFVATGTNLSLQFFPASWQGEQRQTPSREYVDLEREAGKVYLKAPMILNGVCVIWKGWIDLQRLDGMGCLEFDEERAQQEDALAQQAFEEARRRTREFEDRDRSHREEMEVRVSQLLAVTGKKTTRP
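Doses: 20 µM compound in 1% DMSO | Material: Cerulean-labeled Runt domain protein | Amount: Each fluorescent fusion protein 100 nM | Schedule: Two 1 h room-temperature incubations shielded from light | Measured by: FRET fluorescence | Evaluation: Loss of energy transfer signal | Controls: Unlabeled CBFb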
Hck Nef HTS: blocks Nef-activated human Hck kinase; 220,000 tested, 0.68% active; inhibition, % at 20 µM; Recombinant Hck-YEEI plus Nef, Z-Lyte FRET kinase assay; P08631;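 active = Hck-Nef kinase inhibition above about 50%, limit read from the data; inactive = inhibition below that limit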;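 also: 0% = DMSO with Hck plus Nef and 100% = Hck alone without Nef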
zVAD death inh: blocks zVAD induced death of L929 cells; 220,000 tested, 0.38% active; viability rescue, % at 10 µM; L929 zVAD necroptosis rescue, ATP luminescence, 24 h; with zVAD 60 µM;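 active = activation, scaled between plate controls, above about 75%, limit read from the data; inactive = activation under that limit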;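 also: 0% = zVAD with DMSO and 100% = DMSO alone without zVAD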
TNF death inh: inhibitors of TNF-alpha induced necroptosis in Jurkat FADD-/- cells. 220,000 tested, 0.068% active. activation (protection from cell death), % at 10 µM. Jurkat FADD-/- TNF necroptosis rescue, ATP luminescence, 24 h; 0 = TNF only, 100 = no-TNF cells;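 active = activation, meaning protection from cell death, of at least 50% relative to plate controls; inactive = activation below 50%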;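 also: necroptosis triggered by 40 ng/mL TNF-alpha added together with compound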
Runt-SMMHC FRET: Runt domain-CBFb-SMMHC interaction inhibition; Q01196+Q13951; Cerulean-Runt/Venus-CBFb-SMMHC FRET ratio 530/480, 1 h; inhibition, % at 20 µM; 220,000 tested, 0.74% active;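 active = mean inhibition across duplicate retests at 20 µM reaching about 50%, limit read from the data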;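 also: 0% = DMSO wells and 100% = wells with excess untagged CBFb-SMMHC; inhibitors lower the FRET ratio by blocking Runt binding to CBFb-SMMHC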
RanGTP-Impb inh: inhibitors of RanGTP-importin-beta interaction, primary screen, biochemical, FRET, CFP-Ran, YFP-importin-beta, homogeneous; 300,000 tested, 1.1% active; cell-free CFP-Ran/YFP-importin-beta FRET ratio; inhibition, % (test concentration not listed);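 active = more than half of the replicate wells show a fall in the fluorescence ratio signal beyond about 16%, limit read from the data, passing the limit was not always enough; inconclusive = exactly half of the replicate wells pass the set limit; inactive = fewer than half of replicates pass the limit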;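 also: 0% = DMSO wells and 100% = Ran loaded with GDP instead of GTP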
Hck Nef conf: confirmation of Hck-Nef kinase inhibitors. calls only at 10 µM. AID 463188. shares compounds with Hck Nef HTS. Recombinant Hck-YEEI:Nef, Z-Lyte FRET kinase assay. 1,300 tested, 28% active;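 active = average inhibition of at least 50%, with Z-scores no higher than 3 in both the phospho-tyrosine peptide and fluorescence counterscreens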
An asterisk follows results filed as active; i = inactive; ? = inconclusive; / = no result shown; + = active, no number.

SMILES | Runt-CBFb FRET | Hck Nef HTS | zVAD death inh | TNF death inh | Runt-SMMHC FRET | RanGTP-Impb inh | Hck Nef conf
Cc1ccc(S(=O)(=O)N2CCN(C(=O)C3CCN(C(=O)c4ccccc4C)CC3)CC2)cc1C | -1 | 22 | -1 | -1 | 1 | 0 | /
COc1cc2[nH]c(=O)n(CCC(=O)N3CCN(c4cccc(C)c4C)CC3)c(=O)c2cc1OC | 3 | 74* | 3 | -2 | 0 | 1 | i
CC(=O)c1cccc(NS(=O)(=O)c2ccc3c(c2)N(C(C)=O)CCO3)c1 | / | / | / | / | / | -1 | /
CCN1CCc2c(sc(NC(=O)Nc3ccc(Cl)c(Cl)c3)c2C(N)=O)C1 | 4 | 1 | 66 | 11 | 77* | / | /
COc1cc(OC)nc(NC(=O)NS(=O)(=O)c2ccc(F)cc2)n1 | 0 | 4 | 0 | 5 | 3 | ? | /
Cc1onc(-c2c(Cl)cccc2Cl)c1C(=O)NC(=S)Nc1sc2c(c1C(N)=O)CCC(C)C2 (stereo unspecified) | 8 | 6 | 1 | 1 | 2 | 5 | /
O=C(Cn1c(O)c(/C=C2\C=Nc3ccc(Br)cc32)sc1=O)N1CCCC1 | -14 | 76* | 0 | -4 | -19 | 0 | i
CC1(OC(=O)C2CCCC2)C(=O)C=C2C=C(c3ccsc3)N(C3CCCC3)C=C2C1=O (stereo unspecified) | 4 | 17 | -1 | -4 | 6 | -4 | /
Cc1ccc(-c2nc3ccccc3[nH]2)cc1NC(=O)c1ccco1 | 2 | -2 | 3 | -1 | 1 | 3 | /
O=C(N/N=C\c1coc2ccccc2c1=O)c1ccco1 | -1 | 83* | -1 | -1 | 2 | 0 | +
CCc1cc(-c2n[nH]c(=S)n2Cc2ccccc2)cs1 | 12 | -3 | -1 | 0 | 6 | 4 | /
CCC(C)[C@H](NC(=O)[C@H](Cc1ccccc1)n1c(=O)[nH]c2ccccc2c1=O)C(=O)N1CCC[C@@H]1C(=O)O (stereo partly specified) | / | / | / | / | / | 0 | /
CC(=O)Nc1ccc(N2C(=O)c3ccc(C(=O)Nc4nnc(SCc5ccc(F)cc5)s4)cc3C2=O)cc1 | -7 | 86* | 0 | 0 | -9 | -1 | i
COc1ccc(/C=C(\C#N)c2nc3ccccc3[nH]2)cc1O | / | / | / | / | / | 7 | /
CC(=O)c1cccc(NC(=O)c2cc(S(=O)(=O)N3CCOCC3)cs2)c1 | / | / | / | / | / | 0 | /
Nc1c(Cl)ncnc1N/N=C/c1ccc(O)cc1 | 9 | 52* | 27 | 6 | -3 | 0 | i
COc1ccc(/C=N/Nc2ncnc3c2[nH]c2ccc(C)cc23)c(OC)c1OC | -5 | 69* | 71 | -2 | 2 | 3 | +
COCCNC(=S)NCCCNc1nc2cc3c(cc2cc1C#N)OCO3 | 15 | 70* | 0 | -5 | 48 | 87* | /
OC(CSc1ccc(F)cc1)CN1CCN(c2ccccc2)CC1 (stereo unspecified) | -2 | 22 | 0 | 0 | -3 | 0 | /
COc1ccc(Br)cc1/C=C/C(=O)NC(=S)Nc1ccc(Cl)c(C(=O)O)c1 | 3 | 58* | 7 | 1 | -2 | -4 | i
COc1ccc(CCNC(=O)c2cc3c(=O)n4cccc(C)c4nc3n(Cc3ccncc3)c2=N)cc1 | 105* | / | / | / | 132* | / | /
COc1ccc2nc(C)cc(SCC(=O)Nc3c(C)cc(C)cc3C)c2c1 | -2 | 51* | 1 | 0 | 1 | 0 | i
CN1CCc2c(sc(NC(=O)C3CCCCC3)c2C(N)=O)C1 | / | / | / | / | / | 147* | /
C/C(=N\NC(=O)c1ccc2c(c1)OCO2)c1ccc(NC(=O)CCCC(=O)O)cc1 | / | / | / | / | / | 1 | /
N#Cc1cc2c(=O)n3ccccc3nc2n(CCCn2ccnc2)c1=N | 12 | 55* | 1 | -5 | 40 | 140* | i
SMILES | Runt-CBFb FRET | Hck Nef HTS | zVAD death inh | TNF death inh | Runt-SMMHC FRET | RanGTP-Impb inh | Hck Nef conf
O=C1CCC([N+](=O)[O-])C(C2CC=CCC2)N1 (stereo unspecified) | / | / | / | / | / | 1 | /
CCCn1c(NC(=O)c2cccc(S(=O)(=O)N3CCCC3)c2)nc2ccccc21 | 0 | 52* | 71 | -2 | 4 | 1 | +
CNC(=O)C(=O)NCCCN1CCOCC1 | -1 | -6 | 0 | 1 | 0 | -2 | /
Cc1cc(/C=C2\SC(=Nc3ccc(F)cc3)NC2=O)c(C)n1-c1ccc(S(N)(=O)=O)cc1 | 5 | 65* | 5 | -18 | 6 | ? | +
Cc1c(-n2c(O)c(C3=c4ccccc4=NC3=O)sc2=S)c(=O)n(-c2ccccc2)n1C | 12 | 100* | 1 | 1 | 0 | 3 | +
Cn1cc(/C=C(\C#N)C(=O)Nc2cccc([N+](=O)[O-])c2)c2ccccc21 | / | 62* | 1 | 0 | -17 | -1 | i
CC(=O)Nc1ccc(S(=O)(=O)C(C#N)c2nc3ccccc3nc2NCCO)cc1 (stereo unspecified) | 10 | 148* | 1 | 0 | 6 | 3 | /
Cc1nc2c(C)cccn2c(=O)c1NC(=O)c1cccs1 | / | / | / | / | / | 4 | /
CC(C)(C)SCCNC(=O)CN(c1ccccc1)S(=O)(=O)c1ccc(F)cc1 | -3 | 1 | 0 | 0 | 3 | 3 | /
CCOC(=O)N1CCN(C(=S)NC(=O)c2ccc(F)c(F)c2)CC1 | 1 | 15 | 0 | 0 | 0 | 7 | /
CCOC(=O)/C(C#N)=C1/SC(CCO)C(=O)N1c1ccccc1 (stereo unspecified) | / | 54* | 14 | 1 | 0 | -1 | i
Cc1cc(C)n(CC(=O)O)c(=O)c1[N+](=O)[O-] | -1 | 21 | 0 | 1 | 1 | / | /
O=C(NCCCc1ccccc1)[C@@H]1Cc2ccccc2CN1 | / | / | / | / | / | -1 | /
Cc1nn(-c2ccccc2)c(C)c1-c1cc(C(=O)N/N=C/c2ccc(O)cc2)[nH]n1 | 0 | 66* | 7 | -11 | 0 | 0 | +
Cc1ccc(NC(=O)CN2C(=O)N/C(=C/c3cc(C)n(-c4ccc(C(=O)O)cc4)c3C)C2=O)cc1 | 0 | 56* | 1 | 1 | -8 | / | i
Cc1cc(-c2ccccc2)c2c(n1)sc1c(O)cc(=O)[nH]c12 | 22 | 20 | 0 | 2 | 5 | 9 | /
CCOC(=O)c1cc2c(=O)n3cccc(C)c3nc2n(CCOC)c1=NC(=O)c1ccncc1 | / | 6 | 0 | -1 | / | / | /
CC(=O)c1sc2nc(CSc3nnnn3-c3ccccc3)[nH]c(=O)c2c1C | -11 | 53* | 2 | 1 | -43 | 1 | +
